In ChEMBL document CHEMBL1147969, “Synthesis of some novel heterocyclic compounds derived from diflunisal hydrazide as potential anti-infective and anti-inflammatory agents” (2007):
Converted amounts (≈) assume the structure as drawn. Values belong to the compound of their own block, whether it stands above or below them. The source made the active and inactive calls.

Assays:
Mus musculus [1] = experiment: Antiinflammatory activity against BALB/c mouse assessed as inhibition of carrageenan-induced paw edema at 50 mg/kg, po after 4 hrs; type: functional
In short: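 Mice were fasted on the last day (water only) and dosed by gavage at 50 mg/kg, suspended in 0.5% methyl cellulose; controls got vehicle, six mice per group. After 60 min, 0.5 mg/mL carrageenan in saline was injected subplantar into the right hind paw, with saline in the left. The right–left thickness difference was read by microcaliper at 4 h. % inhibition = (n−n0)/n×100 versus control.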

Mus musculus [2] = experiment: Antinociceptive activity against mouse assessed as paw withdrawal latency at 50 mg/kg, po after 60 mins by hot plate test; type: functional
In short: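 Hot plate was set at 55 °C. Latency to jumping or hind-paw licking was recorded before and 60 min after oral dosing at 50 mg/kg, or vehicle, with a 30 s cutoff. Groups had at least eight mice each. Testing was done between 2:00 and 4:00 pm.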

Coxsackievirus B4 = experiment: Antiviral activity against Coxsackie virus B4-induced cytopathogenicity at 16 ug/mL; type: functional, organism-based
Human alphaherpesvirus 1 [3] = experiment: Antiviral activity against TK positive HSV1 KOS-induced cytopathogenicity at 16 ug/mL; type: functional, organism-based
Sindbis virus = experiment: Antiviral activity against Sindbis virus-induced cytopathogenicity at 16 ug/mL; type: functional, organism-based
Punta Toro virus = experiment: Antiviral activity against Punta Toro virus-induced cytopathogenicity at 16 ug/mL; type: functional, organism-based
Human alphaherpesvirus 1 [4] = experiment: Antiviral activity against acyclovir resistant TK positive HSV1 KOS-induced cytopathogenicity at 16 ug/mL; type: functional, organism-based
Enterococcus faecalis = experiment: Antimicrobial activity against Enterococcus faecalis ATCC […] by microwell dilution method; type: functional
In short: (§1)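 For broth microdilution, inocula came from 12 h broth cultures adjusted to 0.5 McFarland. Test agents in 10% DMSO were serially diluted twofold (7.8–500) in nutrient broth. Wells were shaken 20 s at 300 rpm and incubated 24 h. Clear wells were plated on nutrient agar to check growth. MIC was the lowest concentration inhibiting growth. Each compound was screened twice per organism.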

Escherichia coli = experiment: Antimicrobial activity against Escherichia coli A1 by microwell dilution method; type: functional; in short: as §1
Proteus vulgaris [5] = experiment: Antimicrobial activity against Proteus vulgaris A161 […]; type: functional; in short: as §1
Proteus vulgaris [6] = experiment: Antimicrobial activity against Proteus vulgaris KUKEM1329 by disk diffusion method at 300 ug/disc; type: functional; in short: as §1
Streptococcus pyogenes [7] = experiment: Antimicrobial activity against Streptococcus pyogenes ATCC 176 by microwell dilution method; type: functional; in short: as §1
Streptococcus pyogenes [8] = experiment: Antimicrobial activity against Streptococcus pyogenes KUKEM676 by microwell dilution method; type: functional; in short: as §1
Streptococcus pyogenes [9] = experiment: Antimicrobial activity against Streptococcus pyogenes KUKEM676 by disk diffusion method at 300 ug/disc; type: functional
In short: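 Mueller-Hinton agar was spread with 10^8 CFU/mL bacteria. 6 mm discs held 300 per disc of test agent, with DMSO discs as negative controls. Plates were incubated 24 h, at 37 °C for clinical strains or 27 °C for plant-associated strains. Zone of inhibition diameter in mm was measured. Each assay was repeated twice.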

Aspergillus flavus [10] = experiment: Antifungal activity against Aspergillus flavus after 72 hrs by agar dilution method; type: functional
In short: (§2)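 Fungal isolates were screened on agar dilution plates. Test agents in 10% DMSO were mixed into potato dextrose agar containing 0.5% v/v Tween 20, over a range of 7.8–500. Plates were spot-inoculated with 10^4 spore/mL and held 72 h, at 27 °C for plant isolates or 37 °C for clinical isolates. MIC was the lowest concentration with no growth. Each test was repeated at least twice.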

Aspergillus flavus [11] = experiment: Antifungal activity against Aspergillus flavus at 300 ug/disc after 72 hrs by disk diffusion method; type: functional
In short: (§3)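 Disc diffusion was run on potato dextrose agar seeded with 10^4 spore/mL. 6 mm discs each carried 300 per disc of test agent. DMSO-impregnated discs served as negative controls. Plates were incubated 72 h, at 27 °C for plant-associated isolates or 37 °C for clinical isolates. The read-out was inhibition zone diameter in mm. Each assay was repeated twice.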

Aspergillus versicolor [12] = experiment: Antifungal activity against Aspergillus variecolor after 72 hrs by agar dilution method; type: functional; in short: as §2
Aspergillus versicolor [13] = experiment: Antifungal activity against Aspergillus variecolor at 300 ug/disc after 72 hrs by disk diffusion method; type: functional; in short: as §3
Trichophyton benhamiae [14] = experiment: Antifungal activity against Trichophyton mentagrophytes after 72 hrs by agar dilution method; type: functional, Arthroderma benhamiae; in short: as §2
Trichophyton benhamiae [15] = experiment: Antifungal activity against Trichophyton mentagrophytes at 300 ug/disc after 72 hrs by disk diffusion method; type: functional, Arthroderma benhamiae; in short: as §3
Proteus vulgaris [16] = experiment: Antimicrobial activity against Proteus vulgaris KUKEM1329 by disk diffusion method at 10 ug/disc; type: functional; conditions: read-out: IZ
Proteus vulgaris [17] = experiment: Antimicrobial activity against Proteus vulgaris A161 by disk diffusion method at 10 ug/disc; type: functional; conditions: read-out: IZ
Streptococcus pyogenes [18] = experiment: Antimicrobial activity against Streptococcus pyogenes ATCC 176 by disk diffusion method at 10 ug/disc; type: functional; conditions: read-out: IZ
Streptococcus pyogenes [19] = experiment: Antimicrobial activity against Streptococcus pyogenes KUKEM676 by disk diffusion method at 10 ug/disc; type: functional; conditions: read-out: IZ
Trichophyton rubrum = experiment: Antifungal activity against Trichophyton rubrum at 300 ug/disc after 72 hrs by disk diffusion method; type: functional; in short: as §3

SMILES: CCNc1nnc(-c2cc(-c3ccc(F)cc3F)ccc2O)s1
inhibition in vivo at 50 mg/kg (Mus musculus [1]): 50.2%
Paw withdrawal latency (Mus musculus [2]): 13.5 s

SMILES: C=CCNc1nnc(-c2cc(-c3ccc(F)cc3F)ccc2O)s1
inhibition in vivo at 50 mg/kg (Mus musculus [1]): 57.2%
Paw withdrawal latency (Mus musculus [2]): 13.9 s
Activity (Coxsackievirus B4): Active
Activity (Human alphaherpesvirus 1 [3]): Active
Activity (Sindbis virus): Active
Activity (Punta Toro virus): Active
Activity (Human alphaherpesvirus 1 [4]): Active

MIC (Streptococcus pyogenes [9]): 62.2 µg/mL (≈ 180 µM)
MIC (Aspergillus flavus [11]): 31.2 µg/mL (≈ 90.5 µM)
MIC (Aspergillus versicolor [13]): 62.5 µg/mL (≈ 181 µM)
MIC (Trichophyton benhamiae [15]): 31.2 µg/mL (≈ 90.5 µM)
SMILES: C=CCn1c(-c2cc(-c3ccc(F)cc3F)ccc2O)n[nH]c1=S
inhibition in vivo at 50 mg/kg (Mus musculus [1]): 73%
Paw withdrawal latency (Mus musculus [2]): 16.8 s
inhibition zone (IZ) (Enterococcus faecalis): 10 mm
inhibition zone (IZ) (Escherichia coli): 12 mm
inhibition zone (IZ) (Proteus vulgaris [5]): 10 mm
inhibition zone (IZ) (Proteus vulgaris [6]): 9 mm
inhibition zone (IZ) (Streptococcus pyogenes [7]): 12 mm
inhibition zone (IZ) (Streptococcus pyogenes [8]): 14 mm
inhibition zone (IZ) (Aspergillus flavus [10]): 14 mm
inhibition zone (IZ) (Aspergillus versicolor [12]): 10 mm
inhibition zone (IZ) (Trichophyton benhamiae [14]): 14 mm

SMILES: Cn1c(-c2cc(-c3ccc(F)cc3F)ccc2O)n[nH]c1=S
inhibition in vivo at 50 mg/kg (Mus musculus [1]): 56.9%
Paw withdrawal latency (Mus musculus [2]): 16.4 s
inhibition zone (IZ) (Proteus vulgaris [5]): 10 mm
inhibition zone (IZ) (Proteus vulgaris [6]): 8 mm

MIC (Streptococcus pyogenes [9]): 125 µg/mL (≈ 304 µM)
SMILES: COc1ccc(-n2c(-c3cc(-c4ccc(F)cc4F)ccc3O)n[nH]c2=S)cc1
inhibition in vivo at 50 mg/kg (Mus musculus [1]): 53.5%
Paw withdrawal latency (Mus musculus [2]): 15 s
inhibition zone (IZ) (Enterococcus faecalis): 12 mm
inhibition zone (IZ) (Proteus vulgaris [6]): 10 mm
inhibition zone (IZ) (Streptococcus pyogenes [7]): 10 mm
inhibition zone (IZ) (Streptococcus pyogenes [8]): 9 mm

SMILES: CCNc1nnc(-c2cc(-c3ccc(F)cc3F)ccc2O)o1
inhibition in vivo at 50 mg/kg (Mus musculus [1]): 36.8%
Paw withdrawal latency (Mus musculus [2]): 11 s

SMILES: Oc1ccc(-c2ccc(F)cc2F)cc1-c1nnc(Nc2ccccc2)s1
inhibition in vivo at 50 mg/kg (Mus musculus [1]): 43%
Paw withdrawal latency (Mus musculus [2]): 16.5 s
inhibition zone (IZ) (Escherichia coli): 16 mm
inhibition zone (IZ) (Proteus vulgaris [5]): 14 mm
inhibition zone (IZ) (Proteus vulgaris [6]): 16 mm
inhibition zone (IZ) (Streptococcus pyogenes [7]): 18 mm

SMILES: COc1ccc(Nc2nnc(-c3cc(-c4ccc(F)cc4F)ccc3O)o2)cc1
inhibition in vivo at 50 mg/kg (Mus musculus [1]): 35.3%
Paw withdrawal latency (Mus musculus [2]): 12 s

SMILES: CC1COc2c(N3CCN(C)CC3)c(F)cc3c(=O)c(C(=O)O)cn1c23 (stereo not given) [OFLOXACIN]
zone of inhibition at 10 µg/disc (Proteus vulgaris [16]): 13 mm
zone of inhibition at 10 µg/disc (Proteus vulgaris [17]): 12 mm
zone of inhibition at 10 µg/disc (Streptococcus pyogenes [18]): 10 mm
zone of inhibition at 10 µg/disc (Streptococcus pyogenes [19]): 13 mm

MIC (Aspergillus flavus [11]): 15.6 µg/mL (≈ 32.8 µM)
MIC (Aspergillus versicolor [13]): 62.5 µg/mL (≈ 131 µM)
MIC (Trichophyton rubrum): 15.6 µg/mL (≈ 32.8 µM)
MIC (Trichophyton benhamiae [15]): 31.2 µg/mL (≈ 65.7 µM)
SMILES: CCN[C@@H]1C[C@H](N)[C@@H](O[C@H]2OC(CN)=CC[C@H]2N)[C@H](O)[C@H]1O[C@H]1OC[C@](C)(O)[C@H](NC)[C@H]1O [NETILMICIN]

SMILES: Oc1ccc(-c2ccc(F)cc2F)cc1-c1nnc(NC2CCCCC2)o1
inhibition in vivo at 50 mg/kg (Mus musculus [1]): 23.8%
Paw withdrawal latency (Mus musculus [2]): 12 s

SMILES: Oc1ccc(-c2ccc(F)cc2F)cc1-c1n[nH]c(=S)n1C1CCCCC1
inhibition in vivo at 50 mg/kg (Mus musculus [1]): 64.4%
Paw withdrawal latency (Mus musculus [2]): 13.2 s
inhibition zone (IZ) (Proteus vulgaris [5]): 10 mm
inhibition zone (IZ) (Proteus vulgaris [6]): 12 mm
Activity (Sindbis virus): Active
